The values below come from ChEMBL document CHEMBL2406979, “Antitumor activity of 2-hydroxycinnamaldehyde for human colon cancer cells through suppression of β-catenin signaling” (J Nat Prod, 2013).

The structures appear in SMILES notation. Active and inactive are the calls of the source. No cut-off for these calls is given here.

In this test the test system is HEK293. Description: Inhibition of Wnt/beta-catenin (unknown origin) signaling pathway expressed in HEK293 cells assessed as inhibition of TCF4 transcriptional activity at 5 to 40 uM after 24 hrs by TOPflash reporter gene assay. The settings on record: Homo sapiens. The class given is cell-based. A digest of the protocol: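 HEK293 cells seeded at 1.5 × 10^4 per well and cotransfected (Lipofectamine 2000) with TOPflash luciferase reporter 0.1 μg, Renilla 0.005 μg for normalization, pcDNA β-catenin 0.02 μg and TCF4 expression vector 0.004 μg to activate Wnt; 24 h later treated with compound or solvent for 24 h; dual luciferase read-out, Renilla-normalized, relative to vehicle; triplicate.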
(In general: Reporter assays use an easily measured gene product as a stand-in for the process of interest.)

For `COc1ccccc1/C=C/C=O`, the inhibition result was “Active”.
